How the values were obtained:
[1] = target: GABA-A receptor; anion channel; experiment: Displacement of [3H]GABA from Gamma-aminobutyric acid A receptor ofrat brain membranes; design: species or system Rattus norvegicus
In short: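 Male Wistar rat whole-brain synaptic membranes, frozen at -20 °C for at least 18 h, Triton X-100 (0.05%) treated at 37 °C for 30 min. Filtration, scintillation counting. Nonspecific binding with 100 μM muscimol. IC50 by log-probit analysis; means of two triplicate experiments.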

[2] = target: GABA B receptor (Rattus norvegicus, UniProt O88871+Q9Z0U4); experiment: Displacement of [3H]baclofen from Gamma-aminobutyric acid type B receptor of rat brain membranes; assay type: cell membranes, Membrane
In short: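 Rat whole-brain synaptic membranes were water-washed and frozen at -20 °C for at least 18 h. They were then washed repeatedly in 50 mM Tris-HCl pH 7.4 with 2.5 mM CaCl2 at 20 °C. The assay was stopped by centrifugation and read by scintillation counting. IC50 values are means of two experiments.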

GABA B receptor, sequence (Q9Z0U4 whole entry): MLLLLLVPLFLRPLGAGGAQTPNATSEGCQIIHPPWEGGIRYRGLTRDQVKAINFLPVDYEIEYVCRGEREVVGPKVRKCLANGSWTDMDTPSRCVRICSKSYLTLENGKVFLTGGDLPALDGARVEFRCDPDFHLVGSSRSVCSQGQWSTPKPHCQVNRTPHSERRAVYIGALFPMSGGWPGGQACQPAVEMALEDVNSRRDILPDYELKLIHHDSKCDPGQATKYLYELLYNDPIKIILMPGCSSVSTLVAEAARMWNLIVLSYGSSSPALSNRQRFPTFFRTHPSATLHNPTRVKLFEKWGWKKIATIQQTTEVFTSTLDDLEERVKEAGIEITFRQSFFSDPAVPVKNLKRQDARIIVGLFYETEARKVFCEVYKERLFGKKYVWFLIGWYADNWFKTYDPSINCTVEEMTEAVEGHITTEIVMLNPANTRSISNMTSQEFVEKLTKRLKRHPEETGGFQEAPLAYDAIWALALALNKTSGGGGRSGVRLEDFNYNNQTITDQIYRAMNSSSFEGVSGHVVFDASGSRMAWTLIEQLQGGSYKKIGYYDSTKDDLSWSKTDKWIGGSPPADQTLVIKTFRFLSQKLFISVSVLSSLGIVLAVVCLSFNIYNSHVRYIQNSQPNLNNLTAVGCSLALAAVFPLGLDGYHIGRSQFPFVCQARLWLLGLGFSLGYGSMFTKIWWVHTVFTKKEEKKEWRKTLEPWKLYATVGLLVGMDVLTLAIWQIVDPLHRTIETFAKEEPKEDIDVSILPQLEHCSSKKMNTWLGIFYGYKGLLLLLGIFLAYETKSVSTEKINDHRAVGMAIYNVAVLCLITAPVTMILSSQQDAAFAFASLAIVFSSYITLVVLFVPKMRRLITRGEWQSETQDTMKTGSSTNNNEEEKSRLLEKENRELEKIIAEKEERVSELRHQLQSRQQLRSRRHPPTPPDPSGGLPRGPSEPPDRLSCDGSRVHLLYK
GABA B receptor, sequence (O88871 whole entry): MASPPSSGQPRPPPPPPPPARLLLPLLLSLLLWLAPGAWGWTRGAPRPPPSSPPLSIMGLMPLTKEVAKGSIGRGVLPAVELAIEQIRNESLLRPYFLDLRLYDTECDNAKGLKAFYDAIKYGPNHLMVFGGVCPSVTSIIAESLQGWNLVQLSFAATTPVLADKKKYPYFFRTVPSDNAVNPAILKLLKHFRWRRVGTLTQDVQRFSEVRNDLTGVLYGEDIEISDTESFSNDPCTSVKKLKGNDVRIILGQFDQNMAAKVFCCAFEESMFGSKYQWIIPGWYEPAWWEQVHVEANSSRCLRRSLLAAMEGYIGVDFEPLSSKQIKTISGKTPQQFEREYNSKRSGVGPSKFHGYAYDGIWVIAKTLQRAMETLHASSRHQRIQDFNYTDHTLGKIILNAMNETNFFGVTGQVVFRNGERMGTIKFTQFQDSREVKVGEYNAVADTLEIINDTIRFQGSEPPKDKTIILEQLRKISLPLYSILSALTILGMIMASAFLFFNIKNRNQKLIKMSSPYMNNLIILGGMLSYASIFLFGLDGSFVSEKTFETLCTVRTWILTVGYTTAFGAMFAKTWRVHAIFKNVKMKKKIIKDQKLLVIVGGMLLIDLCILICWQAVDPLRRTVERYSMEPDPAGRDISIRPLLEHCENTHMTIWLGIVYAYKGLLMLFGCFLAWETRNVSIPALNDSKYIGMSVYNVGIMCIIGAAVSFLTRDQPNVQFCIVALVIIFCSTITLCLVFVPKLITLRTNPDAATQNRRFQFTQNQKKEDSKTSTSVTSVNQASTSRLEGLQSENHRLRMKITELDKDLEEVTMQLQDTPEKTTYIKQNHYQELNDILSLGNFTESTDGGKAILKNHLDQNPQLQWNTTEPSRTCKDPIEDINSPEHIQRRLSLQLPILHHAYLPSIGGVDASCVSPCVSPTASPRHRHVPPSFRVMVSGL

| Structure (SMILES) | IC50 [1] [µM] | IC50 [2] [µM] |
| --- | --- | --- |
| COc1ccc2c(c1)CC(C(CN)CC(=O)O)O2 (centres undefined) | > 100 | > 100 |
| NCC(CC(=O)O)c1ccc(OCc2ccc(Cl)s2)cc1 (centres undefined) | > 100 |  |
| NCC(CC(=O)O)c1ccc(O)cc1 (centres undefined) | > 100 | > 100 |
| NCC(CC(=O)O)C1Cc2ccccc2O1 (centres undefined) | > 100 | > 100 |
| NCC(CC(=O)O)c1ccc(OCc2ccc(F)cc2)cc1 (centres undefined) | > 100 | > 100 |
| CC(C)Oc1ccc(C(CN)CC(=O)O)cc1 (centres undefined) | > 100 |  |
| Cn1c(=O)oc2cc(C(CN)CC(=O)O)ccc21 (centres undefined) | > 100 | > 100 |
| NCC(CC(=O)O)c1ccc(OCc2ccccc2)cc1 (centres undefined) | > 100 | > 100 |
| COc1ccc2oc(C(CN)CC(=O)O)cc2c1 (centres undefined) | > 100 | 5.6 |
| NCC(CC(=O)O)c1cc2ccccc2o1 (centres undefined) | > 100 | 18 |
| NCc1cc(=O)[nH]o1 [MUSCIMOL] | 0.01 |  |
